Shown is part of a subset that was picked to be rich in hits.
TLR4-MyD88 BLA: inhibitors of TLR4-MyD88 association in cells, primary screen, cell-based, HeLa CL3-4, BLA complementation, FRET ratio. HeLa CL3-4 TLR4/MyD88 BLA complementation. Toll-like receptor 4 (Homo sapiens) + Myeloid differentiation primary response protein …. AID 861, 2007. 0.18% of 200,000 active. inhibition, % at 8.4 µM; in the data active = inhibition above about 25%
XBP1 UPR activ: activators of adaptive XBP1 UPR arm, primary screen, cell-based, CHO-XBP1 luciferase reporter, luminescence, uHTS | IRE1-XBP1 UPR activation; percent of tunicamycin response, DMSO as zero | activation, % at 20 µM | AID 463104, 2010 | 0.33% of 330,000 active;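 active = versus positive control, 20 µM dose yields 30% or more activation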
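Material: IRE1-XBP1 luciferase reporter CHO line / Quantity: one thousand reporter cells per well / Buffer or medium: F12 with 10% serum / Compound: 20 µM single concentration, DMSO 1% / Times: 6 h treatment, 37 °C / Detection: Steady-Glo luciferase glow luminescence, 10 min after reagent addition / Benchmarks: tunicamycin high, DMSO low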
CHOP inh: inhibitors of CHOP promoter induction, primary screen, cell-based, unfolded protein response, luciferase reporter | CHO-K1 CHOP-promoter luciferase, tunicamycin-induced, 15-18 h | inhibition, % at 10 µM | 3.8% of 220,000 active | AID 2732, 2010;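 active = compounds that reduced the stress-induced luciferase reporter signal by more than about 70% of percent inhibition, limit read from the data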
TLR9-MyD88 block: inhibitors of TLR9-MyD88 association in cells, primary screen, cell-based, CHO, BLA complementation, fluorescence. Toll-like receptor 9 (Homo sapiens) + Myeloid differentiation primary response protein …. CCF4 FRET ratio. inhibition, % at 4.98 µM. 0.21% of 340,000 active. AID 504734, 2011;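 active = inhibition above the mean over all tested compounds plus 3 SD, cut at about 21% in these data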
Target sequence (Q99836 whole entry, looked up): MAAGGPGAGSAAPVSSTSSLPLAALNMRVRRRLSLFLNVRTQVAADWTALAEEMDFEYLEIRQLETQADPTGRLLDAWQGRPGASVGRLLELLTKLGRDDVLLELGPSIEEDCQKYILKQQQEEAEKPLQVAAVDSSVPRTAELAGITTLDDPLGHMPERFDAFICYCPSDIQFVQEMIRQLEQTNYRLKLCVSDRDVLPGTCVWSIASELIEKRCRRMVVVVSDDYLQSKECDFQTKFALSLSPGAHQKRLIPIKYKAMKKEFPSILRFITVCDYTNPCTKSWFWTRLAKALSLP
Target sequence (Q9NR96 whole entry, looked up): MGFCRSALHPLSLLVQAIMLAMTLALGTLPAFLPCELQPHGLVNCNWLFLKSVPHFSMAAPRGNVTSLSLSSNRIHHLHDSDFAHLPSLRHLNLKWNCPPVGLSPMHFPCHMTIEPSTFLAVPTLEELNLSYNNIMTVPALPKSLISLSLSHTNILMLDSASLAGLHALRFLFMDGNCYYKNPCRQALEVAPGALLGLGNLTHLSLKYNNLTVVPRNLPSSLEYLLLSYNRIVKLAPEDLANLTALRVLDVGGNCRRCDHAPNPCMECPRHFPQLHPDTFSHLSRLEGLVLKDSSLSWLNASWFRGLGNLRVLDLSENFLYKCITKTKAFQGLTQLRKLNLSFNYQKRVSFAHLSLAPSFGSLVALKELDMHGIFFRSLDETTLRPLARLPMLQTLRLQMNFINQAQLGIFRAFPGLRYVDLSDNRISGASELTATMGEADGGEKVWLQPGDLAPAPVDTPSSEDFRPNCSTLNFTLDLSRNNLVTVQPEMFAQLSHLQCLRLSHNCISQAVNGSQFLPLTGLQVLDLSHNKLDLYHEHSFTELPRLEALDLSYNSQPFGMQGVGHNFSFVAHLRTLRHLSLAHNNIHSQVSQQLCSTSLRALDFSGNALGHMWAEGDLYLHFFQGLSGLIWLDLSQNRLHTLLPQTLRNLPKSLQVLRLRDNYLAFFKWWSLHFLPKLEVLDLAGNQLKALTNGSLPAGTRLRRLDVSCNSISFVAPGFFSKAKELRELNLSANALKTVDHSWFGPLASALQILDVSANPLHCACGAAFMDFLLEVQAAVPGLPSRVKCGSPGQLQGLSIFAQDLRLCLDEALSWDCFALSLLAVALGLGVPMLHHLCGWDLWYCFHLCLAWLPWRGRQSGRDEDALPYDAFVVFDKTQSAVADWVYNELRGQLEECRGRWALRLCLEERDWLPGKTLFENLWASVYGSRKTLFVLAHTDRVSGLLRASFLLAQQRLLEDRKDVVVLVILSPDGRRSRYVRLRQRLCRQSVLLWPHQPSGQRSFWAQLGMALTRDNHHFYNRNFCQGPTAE
NOD2-RIPK2 inh: NOD2-RIPK2 binding disruptors in cells, primary screen, fluorescence, CHO cells, BLA complementation | inhibition, % at 4.98 µM | CCF4 ratio | Receptor-interacting serine/threonine-protein kinase 2 (Homo sapiens), O43353 | AID 624267, 2012 | 0.38% of 360,000 active; in the data active = inhibition above about 21%
UPR CHOP act: activators of apoptotic CHOP UPR arm, primary screen, cell-based, CHO-CHOP luciferase reporter, luminescence, uHTS | UPR activation; percent of tunicamycin response over DMSO baseline | AID 449763, 2010 | activation, % at 10 µM | 0.34% of 330,000 active;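 active = at 10 µM dose, activation of 40% or more, normalized to positive control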
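Material: CHO-CHOP cells, stable luciferase reporter of PERK-eIF2a-CHOP signalling; quantity: 500 reporter cells seeded per well; buffer or medium: F12 medium containing 10% fetal bovine serum; compound: one dose, 10 µM in 0.5% DMSO; incubation: 6 h compound treatment, 37 °C; measured by: Steady-Glo luciferase luminescence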
CHOP confirm: retest of CHOP induction inhibitors, confirmation, cell-based | inhibition, % at 10 µM | CHO-CHOP promoter luciferase reporter, tunicamycin-induced, luminescence | shares compounds with CHOP inh | AID 504437, 2011 | 45% of 2,100 active;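 active = mean of three repeat readings of reporter signal inhibition above a set limit, cut at about 70% in these data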
CHOP UPR conf: activators of apoptotic CHOP UPR arm, confirmation, cell-based, CHO-CHOP luciferase reporter, single concentration; CHO-CHOP cells, CHOP-luciferase reporter luminescence; percent of tunicamycin response, DMSO as zero; AID 463112, 2010; 64% of 1,000 active; shares compounds with UPR CHOP act; activation, % at 10 µM; in the data active = activation above about 33%
Of the large screens only hits and unclear results are named; the others gave an inactive call (follow-up assays come after a bar, where shown).

COc1cc(-c2nc3c(c(C)nn3-c3ccccc3)c3cc(OC)c(OC)cc23)ccc1O	CHOP inh 99 | CHOP confirm 83
O/N=C/c1cc(Cl)ccc1OCc1cccc2ccccc12	CHOP inh 113 (no result: TLR9-MyD88 block, NOD2-RIPK2 inh) | CHOP confirm inactive
COc1ccc([C@H]2Oc3cc(O)cc(O)c3C(=O)C2[C@@H]2C(=O)c3c(O)cc(O)cc3O[C@@H]2c2ccc(OC)cc2)cc1 (some centres not stated)	CHOP inh 105 (no result: TLR4-MyD88 BLA, TLR9-MyD88 block, NOD2-RIPK2 inh) | CHOP confirm 111
O=C(N/N=C/c1cccc2ccccc12)c1n[nH]c2c1CCCC2	CHOP inh 101 | CHOP confirm inactive
C[C@H](Cc1ccccc1)Nc1ncnc2c1ncn2[C@@H]1O[C@H](CO)[C@H](O)C1O (some centres not stated)	none (no result: TLR4-MyD88 BLA, XBP1 UPR activ, TLR9-MyD88 block, NOD2-RIPK2 inh, UPR CHOP act)
Cc1ccc(NC(=O)c2ncn(CCCN(CCCn3cnc(C(=O)Nc4ccc(C)c(C)c4)n3)Cc3ccc4[nH]ccc4c3)n2)cc1C	none (no result: TLR4-MyD88 BLA, XBP1 UPR activ, CHOP inh, UPR CHOP act)
CCn1ncc(Br)c1C(=O)Nc1ccn(C23CC4CC(CC(C4)C2)C3)n1	none
Cc1ccc(C(C)C)c(OCc2ccc(C(=O)N/N=C/c3ccc(C(=O)O)cc3)cc2)c1	CHOP inh 97 (no result: TLR4-MyD88 BLA) | CHOP confirm inactive
C[C@@H]1COc2cc(N3CC[C@H](O)C3)ccc2S(=O)(=O)N1	none (no result: TLR4-MyD88 BLA, XBP1 UPR activ, CHOP inh, TLR9-MyD88 block, UPR CHOP act)
O=C(O)c1cccc(COc2ccccc2Cl)c1	CHOP inh 104 (no result: TLR4-MyD88 BLA) | CHOP confirm 132
O=C(O)c1ccc(COc2ccccc2Cl)cc1	none
O=S(=O)(NCC(Nc1ccc(Cl)cc1)c1ccccc1)c1ccc(Cl)cc1 (configuration not stated)	CHOP inh 108 | CHOP confirm 112
COCc1nnc(NC(=O)CCN2C(=O)c3ccccc3C2=O)s1	CHOP inh 99 | CHOP confirm inactive
CCn1c(/C=C/c2cccc([N+](=O)[O-])c2)nc2ccccc2c1=O	none
COc1ccc(/C=C2/SC(=S)N(CCCC(=O)Nc3ccc(O)cc3)C2=O)cc1	CHOP inh 99 (no result: TLR4-MyD88 BLA) | CHOP confirm 118
NC(=O)CC(NC(=O)c1ccc(Br)cc1)c1ccc(NCCc2ccc(F)cc2)c([N+](=O)[O-])c1 (configuration not stated)	none (no result: TLR4-MyD88 BLA)
O=c1/c(=C\c2cccc(O)c2)sc2nc(-c3ccccc3)c(-c3ccccc3)n12	CHOP inh 99 (no result: TLR4-MyD88 BLA, NOD2-RIPK2 inh) | CHOP confirm inactive
O=C(Nc1ccc(F)cc1)C(c1cc2ccccc2o1)N1CCN(c2cccc(C(F)(F)F)n2)CC1 (configuration not stated)	none (no result: TLR4-MyD88 BLA, XBP1 UPR activ, CHOP inh, TLR9-MyD88 block, UPR CHOP act)
O=C(Cc1cccc2ccccc12)N/N=C/c1ccncc1	none
CCc1ccc(/C=C2\SC(=S)N(CCCC(=O)Nc3ccccn3)C2=O)cc1	CHOP inh 102 | CHOP confirm 126
Cc1nc(NC(=O)/C=C/c2ccccc2)n[nH]1	CHOP inh 97, UPR CHOP act 44 | CHOP confirm inactive | CHOP UPR conf 35
O=C(CCNS(=O)(=O)c1ccc(OC(F)(F)F)cc1)Nc1cccc(S(=O)(=O)N2CCCC2)c1	none (no result: TLR4-MyD88 BLA, XBP1 UPR activ, CHOP inh, UPR CHOP act)
CCOc1ccc(-c2[nH]ncc2Oc2cccc(OC)c2)c(O)c1	CHOP inh 107 | CHOP confirm inactive
O=C1N(c2ccccc2)C[C@@H]2C[C@@H](c3cccs3)N3CCC[C@@]123	CHOP inh 98 | CHOP confirm 91
CCOc1cc(NC(=O)CCl)c(OCC)cc1NC(=O)CCl	CHOP inh 98, UPR CHOP act 153 (no result: TLR4-MyD88 BLA) | CHOP confirm 79 | CHOP UPR conf 87
COc1cc(OC)cc(C(=O)N(Cc2ccco2)c2c(N)n(Cc3ccccc3)c(=O)[nH]c2=O)c1	none (no result: TLR4-MyD88 BLA, XBP1 UPR activ, CHOP inh, UPR CHOP act)
COc1ccc(C(NC(=O)C2CCN(Cc3ccc(Oc4ccccc4)cc3)CC2)c2ccccc2C)cn1 (configuration not stated)	none (no result: TLR4-MyD88 BLA, XBP1 UPR activ, CHOP inh, TLR9-MyD88 block, UPR CHOP act)
CN1C(=O)c2ccc(NC(=O)c3c(C(=O)O)cccc3[N+](=O)[O-])cc2C1=O	none (no result: TLR4-MyD88 BLA, CHOP inh)
CC(C)c1nc(N2CCN(C(=O)c3ccco3)CC2)c(C#N)c2c1COC(C)(C)C2	none (no result: TLR4-MyD88 BLA, CHOP inh)
COc1ccccc1N1CCN(C(c2cc3ccc(C)cc3[nH]c2=O)c2nnnn2C2CCCC2)CC1 (configuration not stated)	none
O=C(CSc1ccc2nnc(-c3cccc(F)c3)n2n1)N1CCCc2ccccc21	CHOP inh 105 | CHOP confirm inactive
CC1=C(C(=O)N2CCOCC2)CC(CC(=O)NCc2cccc3ccccc23)C(=O)N1Cc1ccc(C(C)(C)C)cc1 (configuration not stated)	none (no result: TLR4-MyD88 BLA, XBP1 UPR activ, CHOP inh, TLR9-MyD88 block, UPR CHOP act)
N#C/C(=C(/O)COC(=O)CCCNC(=O)c1ccc(Cl)cc1)c1nc2ccccc2[nH]1	none
CCOC(=O)/C(=C\c1ccc(Cl)cc1)c1nc2sc(C)c(C)c2c(=O)[nH]1	CHOP inh 107, UPR CHOP act 59 | CHOP confirm inactive | CHOP UPR conf 198
O=C1C=C(Nc2ccccc2)c2ccccc2C1=O	none
Cc1cc(=S)[nH]c(=S)[nH]1	none (no result: TLR4-MyD88 BLA)
CCOC(=O)C1(CCc2ccccc2)CCN(C(=O)Cc2nonc2C)CC1	CHOP inh 103 | CHOP confirm inactive
Cc1ccc2sc(NC(=O)c3ccc(N4C(=O)CCC4=O)cc3)nc2c1C	CHOP inh 100 | CHOP confirm inactive
CC(C)Cc1ccc(C(C)C(=O)Nc2nccs2)cc1 (configuration not stated)	CHOP inh 96 | CHOP confirm 94
CC1=C(C(=O)N2CCOCC2)CC(CC(=O)NCc2cccs2)C(=O)N1CCC1=CCCCC1 (configuration not stated)	none (no result: TLR4-MyD88 BLA, XBP1 UPR activ, CHOP inh, UPR CHOP act)
COc1ccccc1N1CCN(Cc2ccc(O)c3ncccc23)CC1	CHOP inh 102, UPR CHOP act 113 | CHOP confirm inactive | CHOP UPR conf 97
O=S(=O)(c1ccc(Cl)cc1)c1snnc1-c1ccccc1	UPR CHOP act 64 (no result: CHOP inh) | CHOP confirm inactive | CHOP UPR conf 55
CC1=NOC(=O)/C1=C/c1ccc(-c2ccc(Cl)cc2)o1	CHOP inh 109, UPR CHOP act 265 | CHOP confirm inactive | CHOP UPR conf 34
CCCOC(=O)c1ccc(Oc2cn[nH]c2-c2ccc(OCC)cc2O)cc1	CHOP inh 107 | CHOP confirm 124
CCc1cc(SC#N)cc(CC)c1NC(=O)CCl	CHOP inh 97 | CHOP confirm inactive
